Experiments:
[1] = Tmax in Sprague-Dawley rat at 10 mg/kg, po administered as single dose by LC-MS/MS method; assay type: ADME, organism-based; details: in vivo
Procedure, shortened: (§1)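 Single oral (10 mg/kg) or intravenous (1 mg/kg) dose in rats, n = 3. Jugular vein blood taken at 2, 15 and 30 min and 1, 2, 4 and 6 h. Plasma concentrations measured by LC-MS/MS.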

[2] = Bioavailability in Sprague-Dawley rat at 10 mg/kg, po administered as single dose by LC-MS/MS method; assay type: ADME, organism-based; details: in vivo; procedure, shortened: as §1
[3] = Cmax in Sprague-Dawley rat at 10 mg/kg, po administered as single dose by LC-MS/MS method; assay type: ADME, organism-based; design: dose 10 mg/kg, route oral; details: in vivo; procedure, shortened: as §1
[4] = Plasma concentration in Sprague-Dawley rat model of distension-induced rhythmic bladder contraction at 10 mg/kg, po measured after 3.5 hrs; assay type: ADME, organism-based
[5] = Volume of distribution at steady state in Sprague-Dawley rat at 1 mg/kg, iv administered as single dose by LC-MS/MS method; assay type: ADME, organism-based; details: in vivo, read-out: Vdss; procedure, shortened: as §1
[6] = Plasma concentration in Sprague-Dawley rat model of distension-induced rhythmic bladder contraction at 1 mg/kg, iv measured after 15 mins; assay type: ADME, organism-based
[7] = Drug metabolism in rat plasma assessed as hydrolyzation of methyl ester to carboxylic acid; assay type: ADME, cell-free

Tmax [1] [min] | bioavailability [2] [%] | Cmax [3] [nM] | concentration at 3.5 h [4] [nM] | Vd [5] [L/kg] | concentration at […] [6] [nM] | Drug metabolism [7] | Compound
50 | 59 | 3230 | > 1000 | 1.2 | 1120 | – | C[C@H](c1cc(F)cc(F)c1)N(C(=O)c1ccccc1)[C@@H](C(N)=O)c1ccccc1
– | – | – | – | – | – | Metabolite_Detected | COC(=O)[C@@H](c1ccccc1)N(Cc1cccc(OC)c1)C(=O)c1ccccc1

From ChEMBL document CHEMBL3872272, “Synthesis and optimization of novel α-phenylglycinamides as selective TRPM8 antagonists” (Bioorg Med Chem, 2017)
